Data set [1] addresses T1, Sigma non-opioid intracellular receptor 1 (Homo sapiens, UniProt Q99720). Put plainly: Displacement of [3H]-(+)-pentazocine from sigma 1 receptor (unknown origin) at 25 nM by scintillation counting analysis. Particulars: filed as agonist. Put shortly:
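Single-concentration screen at 25 nM test compound against [3H](+)pentazocine (15 nM) at S1R; scintillation counting; result given as % inhibition of control specific binding, i.e. 100 minus measured/control specific binding ×100.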
In general terms: Loss of bound radioactivity is the signal in a displacement assay; it reports binding, not function.

The target of data set [2] is Glutamate [NMDA] receptor (Homo sapiens) (UniProt Q05586+Q12879+Q13224+O15399+O60391+Q14957+Q8TCU5). Put plainly: Displacement of [3H]CGP39653 from human NMDAR at 25 nM by scintillation counting analysis. Format: protein-complex assay. Put shortly: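 NMDA receptor binding with [3H]CGP39653 (5 nM) as radioligand, test compound at 25 nM; displacement read by scintillation counting and reported as % inhibition of control specific binding.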

Data set [3] deals with T1, Sigma non-opioid intracellular receptor 1. Put plainly: Binding affinity to sigma 1 receptor (unknown origin) assessed as inhibition constant. The gist of the method:
(§1)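 Radioligand displacement at S1R with [3H](+)pentazocine (15 nM) and at S2R with [3H]DTG (25 nM); S2R assay includes 1 μM cold (+)pentazocine to mask S1R sites. Bound radioactivity counted by scintillation. IC50 and Hill slope from non-linear Hill fit of competition curves; Ki by Cheng–Prusoff using radioligand concentration and KD from Scatchard plot.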

Data set [4] has as its target Sigma intracellular receptor 2 (Homo sapiens, UniProt Q5BJF2). Put plainly: Binding affinity to sigma 2 receptor (unknown origin) assessed as inhibition constant. Put shortly:
as §1

A short description of data set [5]: Selectivity index, ratio of Ki for sigma 2 receptor (unknown origin) to Ki for sigma 1 receptor (unknown origin).
The subject of data set [6] is SH-SY5Y. The experiment in a line: Neuroprotective activity in human SH-SY5Y cells assessed as prevention of NMDA induced cytotoxicity by measuring cell viability at 0.1 to 0.5 uM incubated for 24 hrs in presence of NMDA by MTT assay. Format: functional, cell-based. Particulars: dose 0.1-0.5 µM. Put shortly:
(§2)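 SH-SY5Y cells (~7000/well) co-incubated 24 h at 37 °C in 2% FBS medium with toxic stimulus (NMDA 250 μM or oligomycin 2.5 μM) plus compound at 0.1–5 μM. Viability by MTT, expressed as % of control.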
A general note: Tetrazolium assays rely on reduction of a dye to a coloured formazan, in cell work by metabolically active cells.

Data set [7] relates to SH-SY5Y. Put plainly: Neuroprotective activity in human SH-SY5Y cells assessed as prevention of NMDA induced cytotoxicity by measuring cell viability at 1 to 5 uM incubated for 24 hrs in presence of NMDA by MTT assay. The settings on record: dose 1-5 µM. Format: functional, cell-based. Put shortly:
as §2

A short description of data set [8]: Cytotoxicity against human SH-SY5Y cells assessed as reduction in cell viability incubated for 72 hrs by MTT assay. In kind it is toxicity, cell-based. Put shortly: (§3)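 SH-SY5Y cells kept in DMEM/10% FBS, 2 mM glutamine, 37 °C, 5% CO2; ~7000 cells/well, after 1 day given compound (six concentrations, 0.1–100 μM; DMSO stocks 10 mM) in 2% FBS medium for 72 h. MTT (0.5% w/v, 2 h), formazan dissolved in DMSO, absorbance read; triplicates, % of untreated control.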

Data set [9] concerns SH-SY5Y. Put plainly: Cytotoxicity against human SH-SY5Y cells assessed as reduction in cell viability at 5 uM incubated for 72 hrs by MTT assay. Format: toxicity, cell-based. Put shortly: as §3
Data set [10] deals with PC-12. Put plainly: Neuroprotective activity in rat PC12 cells assessed as induction of NGF-mediated neurite outgrowth at 0.5 uM by neurite outgrowth assay (Rvb=26 +/- 4%). In kind it is functional. The gist of the method:
(§4)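 PC12 cells stimulated with NGF (2.5 nM) and treated with compound up to 5 μM, alone or after pre-treatment with S1R antagonist NE-100 (3 μM); read-out is percentage of cells bearing neurite sprouts; mean ± SEM of three independent experiments.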

Data set [11] deals with PC-12. Put plainly: Neuroprotective activity in rat PC12 cells assessed as induction of NGF-mediated neurite outgrowth at 0.5 uM in presence of NE-100 by neurite outgrowth assay. Format: functional, cell-based. The gist of the method:
as §4

Usually Ki stands for a dissociation constant, usually derived from enzyme kinetics or from competition with a known ligand. Usually CC50 stands for the concentration that lowers cell viability or growth by half.

Active and inactive are the calls of the source. The rule behind the calls is not given here.

Chain of Sigma intracellular receptor 2 (Q5BJF2 whole entry): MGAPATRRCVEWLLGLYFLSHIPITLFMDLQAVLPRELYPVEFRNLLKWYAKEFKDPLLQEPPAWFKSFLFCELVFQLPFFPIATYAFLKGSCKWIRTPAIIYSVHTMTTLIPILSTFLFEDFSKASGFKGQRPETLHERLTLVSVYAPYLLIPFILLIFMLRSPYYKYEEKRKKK
T1 sequence (Q99720 whole entry): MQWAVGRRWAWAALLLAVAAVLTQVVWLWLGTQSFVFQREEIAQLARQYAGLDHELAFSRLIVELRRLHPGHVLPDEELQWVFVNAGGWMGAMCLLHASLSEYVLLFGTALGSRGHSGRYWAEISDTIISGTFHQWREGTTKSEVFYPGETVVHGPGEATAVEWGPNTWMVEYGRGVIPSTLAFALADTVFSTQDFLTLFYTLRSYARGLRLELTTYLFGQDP

Consider `c1ccc(CN2CCN(CCSc3ccccc3)CC2)cc1`, for which the Activity was over 95% in data set [1] and under 11.9% in data set [2].
For the compound `c1ccc(CN2CCN(CCCOC3CCCCC3)CC2)cc1`, the figures for the Activity in data set [1] and in [2] were over 95% and under 11.9%, respectively.
For `c1ccc(CN2CCN(CCCSC3CCCCC3)CC2)cc1`, in that order: over 95% and under 11.9%.
On to `c1ccc(CN2CCN(CC3CSC4(CCCCC4)O3)CC2)cc1` (configuration not stated), for which the Ki in data set [3] is 1.3 nM; in [4], 91 nM. Further, the Ratio Ki in [5] was 70.
In the case of `CC12CC3CC(C)(C1)CC(N)(C3)C2` [MEMANTINE], in data set [6], the outcome was Active. The outcome in [7] was inactive. Further, the CC50 at 72 h in data set [8] came to 98000 nM. For the same compound, the Activity in data set [9] was 70%.
Regarding `CC1(C)SCC(CN2CCC(Cc3ccccc3)CC2)S1` (configuration not stated), the Ki in data set [3] amounted to 0.5 nM; in [4] it was 12 nM. Besides, the Ratio Ki in data set [5] came out at 24.
Turning to `CN(C)CC1CCOC1(c1ccccc1)c1ccccc1` (configuration not stated) [BLARCAMESINE], the Ki in [3] was determined as 6.3 nM.
In the case of `COc1ccc(CCN2CCN(CCCc3ccccc3)CC2)cc1OC` [[11C]SA4503], the Ki in [4] was 63 nM.
On to `c1ccc(CN2CCN(CC3CSCS3)CC2)cc1` (configuration not stated), for which, in data set [5], the Ratio Ki was found to be 43.
For the compound `c1ccc(CN2CCN(CC3COC4(CCCCC4)O3)CC2)cc1` (configuration not stated), the inhibition constant (Ki) turned out to be 0.74 nM in [3] and 35 nM in data set [4]. For the same compound, the Ratio Ki in data set [5] was determined as 47.
For `c1ccc(CC2CCN(CC3CSC4(CCCCC4)S3)CC2)cc1` (configuration not stated), in that order: 12 nM, 5 nM and 0.4.
With `C[C@H](CCN1CCCCC1)c1ccc(-c2ccccc2)cc1`, in data set [10], the Activity was 36%. Moreover, the result in [11] was inactive.

(Values after ChEMBL document CHEMBL5331102, “Novel S1R agonists counteracting NMDA excitotoxicity and oxidative stress: A step forward in the discovery of neuroprotective agents” (Eur J Med Chem, 2023).)
